Reference: ChEMBL document CHEMBL1139492, “Structure-activity relationships and effects on neuroactive steroid synthesis in a series of 2-phenylimidazo[1,2-a]pyridineacetamide peripheral benzodiazepine receptors ligands” (J Med Chem, 2005)

Experiments:
[1] = molecular target: GABA-A receptor; anion channel; assay: Displacement of [3H]flunitrazepam from central benzodiazepine GABA-A receptor of rat cerebral cortex; type: tissue-based
In short: (§1)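 Rat cerebral cortex homogenised in 50 vol ice-cold 50 mM Tris-HCl pH 7.4, spun twice at 20 000g for 10 min. Membranes (0.4–0.5 mg protein) incubated with [3H]flunitrazepam for 60 min at 0 °C. Rapid filtration on GF/B filters, scintillation counting. Nonspecific binding with 5 μM diazepam. Means of three experiments in duplicate; Ki reported.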

[2] = molecular target: GABA-A receptor; anion channel; assay: Inhibitory concentration of central benzodiazepine GABA-A receptor of rat cerebral cortex; type: tissue-based; in short: as §1
Translocator protein [3] = molecular target: T1, Translocator protein (Rattus norvegicus, UniProt P16257); assay: Displacement of [3H]-PK11195 from peripheral benzodiazepine receptor of rat ovary; type: tissue-based, Female gonad
In short: (§2)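 Rat tissue (cerebral cortex, ovary) homogenised in 50 vol PBS pH 7.4 at 4 °C, spun at 40 000g for 30 min, washed, resuspended in 10 vol PBS. […] Filtration on polyethyleneimine-soaked GF/B filters, scintillation counting. […] Means of three experiments in duplicate; Ki reported.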

Translocator protein [4] = molecular target: T1, Translocator protein; assay: Displacement of [3H]PK11195 from peripheral benzodiazepine receptor of rat cerebral cortex; type: tissue-based; in short: as §2
[5] = molecular target: Benzodiazepine receptors; peripheral & central (Rattus norvegicus) (UniProt O09028+P15431+P18506+P18508+P19969+P20236+P23574+P23576+P28471+P28473+P30191+P62813+P63079+P63138+Q91ZM7+Q9ES14+P16257); assay: Ratio of inhibition for peripheral benzodiazepine receptor of rat ovary and central benzodiazepine GABA-A receptor; type: tissue-based; parameters: scale not given here; conditions: Female gonad
Translocator protein [6] = molecular target: T1, Translocator protein; assay: Inhibitory concentration against peripheral benzodiazepine receptor of rat ovary; type: tissue-based, Female gonad; in short: as §2
Translocator protein [7] = molecular target: T1, Translocator protein; assay: Inhibitory concentration against peripheral benzodiazepine receptor of rat cerebral cortex; type: tissue-based; in short: as §2

T1 sequence (P16257 whole entry, looked up): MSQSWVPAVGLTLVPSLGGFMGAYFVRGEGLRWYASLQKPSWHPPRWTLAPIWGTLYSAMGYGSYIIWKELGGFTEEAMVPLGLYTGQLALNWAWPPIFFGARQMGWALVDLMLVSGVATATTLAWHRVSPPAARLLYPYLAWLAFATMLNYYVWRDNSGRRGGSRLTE

| SMILES | Ki [1] | pIC50 [2] | Ki (Translocator protein [3]) | Ki (Translocator protein [4]) | Selectivity index [5] | IC50 (Translocator protein [6]) | IC50 (Translocator protein [7]) |
| --- | --- | --- | --- | --- | --- | --- | --- |
| O=C(Cc1c(-c2ccccc2)nc2c(Cl)cc(Cl)cn12)N1CCCCC1 | 7590 nM | 5 | 1030 nM | 95.9 nM | 0.837 | 1460 nM | 157 nM |
| CCCCN(CCCC)C(=O)Cc1c(-c2ccc(Cl)cc2)nc2ccc(Cl)cn12 | 68.9 nM | 7.051 | 4.77 nM | 1.69 nM | 1.12 | 6.73 nM | 3.27 nM |
| CC(C)(C)N(Cc1ccccc1)C(=O)Cc1c(-c2ccc(Cl)cc2)nc2c(Cl)cc(Cl)cn12 | 7590 nM | 5 | 12900 nM | 2100 nM | -0.26 | 18200 nM | 3440 nM |
| O=C(Cc1c(-c2ccc(Cl)cc2)nc2c(Cl)cc(Cl)cn12)Nc1ccccc1 | 6880 nM | 5 | 18.3 nM | 11.7 nM | 2.6 | 25.2 nM | 19.9 nM |
| CCCCCCN(CCCCCC)C(=O)Cc1c(-c2ccc(Cl)cc2)nc2c(Cl)cc(Cl)cn12 | 7750 nM | 5 | 1890 nM | 222 nM | 0.584 | 2610 nM | 377 nM |
| O=C(Cc1c(-c2ccc(Cl)cc2)nc2c(Cl)cc(Cl)cn12)N1CCCC1 | 7010 nM | 5 | 608 nM | 126 nM | 1.02 | 843 nM | 215 nM |
| O=C(Cc1c(-c2ccccc2)nc2c(Cl)cc(Cl)cn12)Nc1ccncc1 | 7750 nM | 5 | 2970 nM | 1240 nM | 0.387 | 4100 nM | 2100 nM |
| O=C(Cc1c(-c2ccc(Cl)cc2)nc2c(Cl)cc(Cl)cn12)N1CCc2ccccc2C1 | 6880 nM | 5 | 25.3 nM | 2.97 nM | 2.45 | 35.6 nM | 4.86 nM |
| CCOC(=O)C1CCCN(C(=O)Cc2c(-c3ccc(Cl)cc3)nc3c(Cl)cc(Cl)cn23)C1 (centres undefined) | 6880 nM | 5 | 1740 nM | 79.8 nM | 0.597 | 2530 nM | 143 nM |
| CN(CCc1ccccn1)C(=O)Cc1c(-c2ccc(Cl)cc2)nc2c(Cl)cc(Cl)cn12 | 7750 nM | 5 | 3690 nM | 530 nM | 0.294 | 5080 nM | 899 nM |
| CC(C(=O)N(C)Cc1ccccc1)c1c(-c2ccc(Cl)cc2)nc2c(Cl)cc(Cl)cn12 (centres undefined) | 7010 nM | 5 | 8330 nM | 5770 nM | – | 11600 nM | 9890 nM |
| CCCCN(CCCC)C(=O)Cc1c(-c2ccc(Cl)cc2)nc2ccccn12 | – | – | – | – | 1.19 | – | – |
| CCCCN(C(=O)Cc1c(-c2ccc(Cl)cc2)nc2c(Cl)cc(Cl)cn12)c1ccccc1 | 6880 nM | 5 | 3.65 nM | 7.84 nM | 3.32 | 4.8 nM | 13.3 nM |
| O=C(Cc1c(-c2ccccc2)nc2c(Cl)cc(Cl)cn12)N1CCc2ccccc2C1 | 6880 nM | 5 | 164 nM | 23.6 nM | 1.64 | 231 nM | 38.7 nM |
| O=C(Cc1c(-c2ccc(Cl)cc2)nc2c(Cl)cc(Cl)cn12)NCc1ccccc1 | 7010 nM | 5 | – | 98.8 nM | – | – | 169 nM |
| O=C(Cc1c(-c2ccccc2)nc2c(Cl)cc(Cl)cn12)N1CCCC1 | 6880 nM | 5 | 6650 nM | 757 nM | 0.029 | – | 1240 nM |
| CN(Cc1ccccc1)C(=O)Cc1c(-c2ccc(Cl)cc2)nc2c(Cl)cc(Cl)cn12 | 6880 nM | 5 | – | 1.38 nM | – | – | – |
